Laboratory results published in ChEMBL document CHEMBL1955778, “Design and synthesis of novel 7-aminoquinazoline derivatives: antitumor and anticonvulsant activities” (Bioorg Med Chem Lett, 2012).

Tests used:
Mus musculus [1] = assay: Anticonvulsant activity in mouse assessed as protection against maximal electroshock-induced seizure at 1 mmol/kg, ip administered 30 min prior to maximal electroshock-challenge measured after 60 mins relative to control; assay type: functional
Mus musculus [2] = assay: Anticonvulsant activity in mouse assessed as protection against strychnine-induced seizure at 1 mmol/kg, ip administered 30 min prior to strychnine-challenge measured after 60 mins relative to control; assay type: functional
Mus musculus [3] = assay: Anticonvulsant activity in mouse assessed as protection against picrotoxin-induced seizure at 1 mmol/kg, ip administered 30 min prior to picrotoxin-challenge measured after 60 mins relative to control; assay type: functional
Mus musculus [4] = assay: Anticonvulsant activity in mouse assessed as protection against pentylenetetrazol-induced seizure at 1 mmol/kg, ip administered 30 min prior to pentylenetetrazol-challenge measured after 60 mins relative to control; assay type: functional
MDA-MB-468 = assay: Growth inhibition of human MDA-MB-468 cells at 10 uM relative to control; assay type: functional; details: read-out: GI
Summary of the method: (§1)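 Each cell line in a 60-line human tumour panel exposed to one 10 μM concentration. Growth inhibition percentage computed as 100 minus the percentage activity relative to control.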

A549 = assay: Growth inhibition of human A549 cells at 10 uM relative to control; assay type: functional; details: read-out: GI; summary of the method: as §1
LOX IMVI = assay: Growth inhibition of human LOXIMVI cells at 10 uM relative to control; assay type: functional; details: read-out: GI; summary of the method: as §1
HCT-15 = assay: Growth inhibition of human HCT15 cells at 10 uM relative to control; assay type: functional; details: read-out: GI; summary of the method: as §1
HT-29 = assay: Growth inhibition of human HT-29 cells at 10 uM relative to control; assay type: functional; details: read-out: GI; summary of the method: as §1
Mus musculus [5] = assay: Anticonvulsant activity in ip dosed mouse assessed as protection against pentylenetetrazol-induced seizure administered 30 min prior to pentylenetetrazol-challenge measured after 60 mins; assay type: functional
Summary of the method: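 Mice received several doses for quantification. ED50 taken as the dose protecting 50% of mice against pentylenetetrazol-induced seizures.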

SK-MEL-28 = assay: Growth inhibition of human SK-MEL-28 cells at 10 uM relative to control; assay type: functional; details: read-out: GI; summary of the method: as §1
SF-295 = assay: Growth inhibition of human SF295 cells at 10 uM relative to control; assay type: functional; details: read-out: GI; summary of the method: as §1
UACC-62 = assay: Growth inhibition of human UACC62 cells at 10 uM relative to control; assay type: functional; details: read-out: GI
Summary of the method: (§2)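 Single-dose screen across the 60-cell-line human tumor panel at 10 μM. Growth inhibition is reported as a percentage, taken as 100 minus the % growth relative to untreated control.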

RPMI-8226 = assay: Growth inhibition of human RPMI8226 cells at 10 uM relative to control; assay type: functional; details: read-out: GI; summary of the method: as §1
MCF7 = assay: Growth inhibition of human MCF7 cells at 10 uM relative to control; assay type: functional; details: read-out: GI; summary of the method: as §1
UACC-257 = assay: Growth inhibition of human UACC257 cells at 10 uM relative to control; assay type: functional; details: read-out: GI; summary of the method: as §2
[6] = Therapeutic index, ratio of LD50 for mouse to ED50 for pentylenetetrazol-induced seizure in mouse; assay type: organism-based; details: in vivo, read-out: Ratio LD50/ED50
Summary of the method: (§3)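 In mice, LD50 is the dose causing 50% mortality. ED50 is the dose protecting 50% of mice against pentylenetetrazole-induced seizures. Therapeutic index = LD50/ED50.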

HL-60(TB) = assay: Growth inhibition of human HL-60(TB) cells at 10 uM relative to control; assay type: functional; details: read-out: GI
Summary of the method: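 Single-dose screen at 10 μM across the 60-cell-line tumour panel. Percent growth inhibition = 100 minus percent growth activity relative to untreated control.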

MDA-MB-435 = assay: Growth inhibition of human MDA-MB-435 cells at 10 uM relative to control; assay type: functional; details: read-out: GI; summary of the method: as §1
SNB-75 = assay: Growth inhibition of human SNB75 cells at 10 uM relative to control; assay type: functional; details: read-out: GI; summary of the method: as §2
PC-3 = assay: Growth inhibition of human PC3 cells at 10 uM relative to control; assay type: functional; details: read-out: GI; summary of the method: as §1
NCI-H522 = assay: Growth inhibition of human NCI-H522 cells at 10 uM relative to control; assay type: functional; details: read-out: GI; summary of the method: as §1
K562 = assay: Growth inhibition of human K562 cells at 10 uM relative to control; assay type: functional; details: read-out: GI; summary of the method: as §1
MDA-MB-231 = assay: Growth inhibition of human MDA-MB-231 cells at 10 uM relative to control; assay type: functional; details: read-out: GI; summary of the method: as §1
[7] = Neurotoxicity in ip dosed mouse assessed as impaired motor coordination administered 30 mins prior to test by chimney test; assay type: toxicity, organism-based; details: in vivo
Summary of the method: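 Mice, Chimney test. TD50 is the dose that produces minimal neurological toxicity (impaired motor coordination) in 50% of animals, estimated from testing at several doses.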

ACHN = assay: Growth inhibition of human ACHN cells at 10 uM relative to control; assay type: functional; details: read-out: GI; summary of the method: as §1
U-251 = assay: Growth inhibition of human U251 cells at 10 uM relative to control; assay type: functional; details: read-out: GI; summary of the method: as §2
Mus musculus [8] = species on record: Mus musculus; assay: Protective index, ratio of TD50 for mouse to ED50 for pentylenetetrazol-induced seizure in mouse; assay type: functional
Summary of the method: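 Mice. Index is TD50/ED50. TD50 is the dose causing minimal neurological toxicity in 50% of mice in the Chimney test. ED50 is the dose protecting 50% of mice against pentylenetetrazole-induced seizures. Both are estimated from testing at several doses.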

KM12 = assay: Growth inhibition of human KM12 cells at 10 uM relative to control; assay type: functional; details: read-out: GI; summary of the method: as §1
[9] = Toxicity in ip dose mouse assessed as mortality; assay type: organism-based; details: in vivo; summary of the method: as §3
UO-31 = assay: Growth inhibition of human UO31 cells at 10 uM relative to control; assay type: functional; details: read-out: GI; summary of the method: as §2
CCRF-CEM = assay: Growth inhibition of human CCRF-CEM cells at 10 uM relative to control; assay type: functional; details: read-out: GI; summary of the method: as §1
SK-OV-3 = assay: Growth inhibition of human SKOV3 cells at 10 uM relative to control; assay type: functional; details: read-out: GI; summary of the method: as §1
SR = assay: Growth inhibition of human SR cells at 10 uM relative to control; assay type: functional; details: read-out: GI; summary of the method: as §2
MOLT-4 = assay: Growth inhibition of human MOLT4 cells at 10 uM relative to control; assay type: functional; details: read-out: GI; summary of the method: as §1
SK-MEL-5 = assay: Growth inhibition of human SK-MEL-5 cells at 10 uM relative to control; assay type: functional; details: read-out: GI; summary of the method: as §1
BT-549 = assay: Growth inhibition of human BT549 cells at 10 uM relative to control; assay type: functional; details: read-out: GI; summary of the method: as §1
OVCAR-3 = assay: Growth inhibition of human OVCAR3 cells at 10 uM relative to control; assay type: functional; details: read-out: GI; summary of the method: as §1
SW-620 = assay: Growth inhibition of human SW620 cells at 10 uM relative to control; assay type: functional; details: read-out: GI; summary of the method: as §2
A498 = assay: Growth inhibition of human A498 cells at 10 uM relative to control; assay type: functional; details: read-out: GI; summary of the method: as §1
SF-539 = assay: Growth inhibition of human SF539 cells at 10 uM relative to control; assay type: functional; details: read-out: GI; summary of the method: as §1
CAKI-1 = assay: Growth inhibition of human CAKI-1 cells at 10 uM relative to control; assay type: functional; details: read-out: GI; summary of the method: as §1
Malme-3M = assay: Growth inhibition of human MALME-3M cells at 10 uM relative to control; assay type: functional; details: read-out: GI; summary of the method: as §1
EKVX = assay: Growth inhibition of human EKVX cells at 10 uM relative to control; assay type: functional; details: read-out: GI; summary of the method: as §1
SNB-19 = assay: Growth inhibition of human SNB19 cells at 10 uM relative to control; assay type: functional; details: read-out: GI; summary of the method: as §2
OVCAR-5 = assay: Growth inhibition of human OVCAR5 cells at 10 uM relative to control; assay type: functional; details: read-out: GI; summary of the method: as §1

SMILES	Activity (Mus musculus [1]) [%]	Activity (Mus musculus [2]) [%]	Activity (Mus musculus [3]) [%]	Activity (Mus musculus [4]) [%]	inhibition of growth at 10 µM (A549) [%]	inhibition of growth at 10 µM (HCT-15) [%]	inhibition of growth at 10 µM (HT-29) [%]	ED50 (Mus musculus [5]) [µmol/kg]	inhibition of growth at 10 µM (SK-MEL-28) [%]	inhibition of growth at 10 µM (UACC-62) [%]	inhibition of growth at 10 µM (RPMI-8226) [%]	inhibition of growth at 10 µM (MCF7) [%]	inhibition of growth at 10 µM (UACC-257) [%]	selectivity ratio [6]	inhibition of growth at 10 µM (MDA-MB-435) [%]	inhibition of growth at 10 µM (SNB-75) [%]	inhibition of growth at 10 µM (PC-3) [%]	inhibition of growth at 10 µM (K562) [%]	TD50 at 0.5 h [7] [µmol/kg]	inhibition of growth at 10 µM (ACHN) [%]	other results
Cc1ccccc1-n1c(C)nc2cc(-n3c(C)nc4ccccc4c3=O)ccc2c1=O	100	0	0	0	–	–	–	–	–	–	–	–	–	–	–	–	–	–	–	–	–
Cc1ccccc1-n1c(C)nc2cc(-n3c(C)nc4ccc(Cl)cc4c3=O)ccc2c1=O	50	0	–	33	–	–	–	–	–	–	–	–	–	–	–	–	–	–	–	–	–
Cc1ccccc1-n1c(C)nc2cc(/N=C/c3ccco3)ccc2c1=O	50	0	–	0	–	–	–	–	–	–	–	–	–	–	–	–	–	–	–	–	–
Cc1ccccc1-n1c(C)nc2cc(N3C(=O)CSC3c3ccc(F)cc3)ccc2c1=O (stereo not given)	100	0	75	100	2	5	3	400	11	14	10	9	9	2.55	9.7	8.5	12.2	10	560	3	inhibition of growth at 10 µM (MDA-MB-468): 2.5%; inhibition of growth at 10 µM (LOX IMVI): 5%; inhibition of growth at 10 µM (SF-295): 7%; inhibition of growth at 10 µM (HL-60(TB)): 7%; inhibition of growth at 10 µM (NCI-H522): 18%; inhibition of growth at 10 µM (MDA-MB-231): 8%; inhibition of growth at 10 µM (U-251): 11%; Ratio TD50/ED50 (Mus musculus [8]): 1.4; inhibition of growth at 10 µM (KM12): 4%; LD50 [9]: 1020 µmol/kg; inhibition of growth at 10 µM (UO-31): 11.7%; inhibition of growth at 10 µM (CCRF-CEM): 13.2%; inhibition of growth at 10 µM (SK-OV-3): 3%; inhibition of growth at 10 µM (SR): 4%; inhibition of growth at 10 µM (MOLT-4): 28.9%
Cc1ccccc1-n1c(C)nc2cc(N3C(=O)C=CC3=O)ccc2c1=O	33	0	–	0	–	–	–	–	–	–	–	–	–	–	–	–	–	–	–	–	–
CCOC(=O)Nc1ccc2c(=O)n(-c3ccccc3C)c(C)nc2c1	100	0	–	100	3	6.4	7.8	740	1.72	15.8	6.5	5	7	2.6	41.6	21.3	11.2	6.2	1780	4	inhibition of growth at 10 µM (SK-MEL-5): 2.4%; inhibition of growth at 10 µM (BT-549): 3.5%; inhibition of growth at 10 µM (OVCAR-3): 3.8%; inhibition of growth at 10 µM (SW-620): 2%; inhibition of growth at 10 µM (A498): 4%; inhibition of growth at 10 µM (SF-539): 17.2%; inhibition of growth at 10 µM (CAKI-1): 5.3%; inhibition of growth at 10 µM (U-251): 4.5%; Ratio TD50/ED50 (Mus musculus [8]): 2.4; inhibition of growth at 10 µM (KM12): 12%; inhibition of growth at 10 µM (Malme-3M): 5.4%; LD50 [9]: 1930 µmol/kg; inhibition of growth at 10 µM (EKVX): 11.6%; inhibition of growth at 10 µM (UO-31): 24.1%; inhibition of growth at 10 µM (SNB-19): 5.7%; inhibition of growth at 10 µM (CCRF-CEM): 2.2%; inhibition of growth at 10 µM (OVCAR-5): 3.2%; inhibition of growth at 10 µM (SR): 24.1%
